From ChEMBL document CHEMBL1208769, “Anti-T. cruzi activities and QSAR studies of 3-arylquinoxaline-2-carbonitrile di-N-oxides” (Bioorg Med Chem Lett, 2010)

Tests used:
[1] = test system: Trypanosoma cruzi; assay: Antitrypanosomal activity against Trypanosoma cruzi Tulahuen 2 epimastigotes assessed as inhibition of parasite growth at 25 uM relative to control; type: functional; details: read-out: GI
How it was run: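 Epimastigotes of T. cruzi Tulahuen 2 strain exposed to compound at 25 µM. Growth inhibition is given as percentage relative to untreated parasites. Values are means of three separate experiments, SD under 10%.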

[2] = test system: Trypanosoma cruzi; assay: Antitrypanosomal activity against Trypanosoma cruzi Tulahuen 2 epimastigotes; type: functional, organism-based
[3] = Octanol-water partition coefficient of the compound; type: physicochemical

| SMILES | IC50 [2] | logP [3] | inhibition of growth at 25 µM [1] |
| --- | --- | --- | --- |
| Cc1cc2c(cc1C)[n+]([O-])c(-c1ccccc1)c(C#N)[n+]2[O-] | 22.1 µM | 2.33 | 97.4% |
| N#Cc1c(NC(=O)c2ccco2)[n+]([O-])c2cc(F)c(F)cc2[n+]1[O-] | 19.2 µM | 0.868 | 53.1% |
| Cc1cc2c(cc1C)[n+]([O-])c(-c1ccc(Cl)cc1)c(C#N)[n+]2[O-] | 16.4 µM | 2.83 | 98.7% |
| N#Cc1c(-c2ccc(F)cc2)[n+]([O-])c2ccc(C(F)(F)F)cc2[n+]1[O-] | 14.9 µM | 3.1 | 100% |
| Cc1ccc2c(c1)[n+]([O-])c(C#N)c(-c1ccc(F)cc1)[n+]2[O-] | 17.4 µM | 2.48 | 83.8% |
| COc1ccc2c(c1)[n+]([O-])c(C#N)c(-c1cccs1)[n+]2[O-] | 14.3 µM | 1.11 | 109% |
| Cc1ccc(-c2c(C#N)[n+]([O-])c3cc(C)ccc3[n+]2[O-])cc1 | 50 µM | 2.33 | 41.6% |
| N#Cc1c(-c2ccc(F)cc2)[n+]([O-])c2ccc(Cl)cc2[n+]1[O-] | 13.2 µM | 2.74 | 92.7% |
| COc1ccc2c(c1)[n+]([O-])c(C#N)c(-c1ccc(F)cc1)[n+]2[O-] | 14.6 µM | 1.97 | 84.2% |

These reach a lower IC50 [2]. Values come first.

| IC50 [2] | logP [3] | SMILES | inhibition of growth at 25 µM [1] |
| --- | --- | --- | --- |
| 12.3 µM | 2.95 | Cc1ccc(-c2c(C#N)[n+]([O-])c3cc(C(F)(F)F)ccc3[n+]2[O-])cc1 | 114% |
| 11.3 µM | 2.98 | N#Cc1c(-c2ccc(F)cc2)[n+]([O-])c2cc(Cl)c(Cl)cc2[n+]1[O-] | 85.3% |
| 11.3 µM | 2.87 | N#Cc1c(-c2ccc(Cl)cc2)[n+]([O-])c2cc(F)c(F)cc2[n+]1[O-] | 80.9% |
| 10.7 µM | 2.18 | Cc1ccc2c(c1)[n+]([O-])c(C#N)c(-c1ccc(OC(F)(F)F)cc1)[n+]2[O-] | 75.1% |
| 10.6 µM | 2.41 | Cc1cc2c(cc1C)[n+]([O-])c(-c1ccc(OC(F)(F)F)cc1)c(C#N)[n+]2[O-] | 79.8% |
